# Where “and” joins values, the source holds several entries; their conditions need not be identical. Identical values can stand only once.
# System: Mus musculus
# Assay: Audiogenic seizures after pretreatment with Aniracetam in DBA / 2 mice clonic phase at a dose range of 10-200 uM/kg
# Format: functional
# Settings: not given
# How it was run: (§1)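 DBA/2 mice pretreated with aniracetam 50 nmol icv 60 min before auditory testing, with ip 2,3-benzodiazepine; audiogenic clonic and tonic phases scored; ED50 by Litchfield-Wilcoxon.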
row,Compound,ED50
1,COc1cc2c(cc1OC)C(c1ccc(N)cc1)=NN(C)C(=O)C2,141 µmol/kg

# Organism: Mus musculus
# Assay: Pentylenetetrazole-induced seizures in Swiss mice after 45 min pretreatment at a dose range 10-150 uM / kg (95% confidence limits)
# Format: functional
# Settings: not given
row,Compound,ED50
1,COc1cc2c(cc1OC)C(c1ccc([N+](=O)[O-])cc1)=NNC(=O)C2,> 150 µmol/kg
2,COc1cc2c(cc1OC)C(c1ccc(N)cc1)=NN(C)C(=O)C2,70.8 µmol/kg

# System: Mus musculus
# Assay: Anticonvulsant activity against the maximal electroshock in Swiss mice after 45 minutes pretreatment at a dose range 10-150 uM/kg
# Format: functional
# Settings: not given
# How it was run: (§2)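 Swiss mice dosed ip in 50% DMSO/50% saline 45 min before ear-clip electroshock (50 mA, 20 ms pulses, 35 Hz, 400 ms). Protection = abolition of tonic hindlimb extension. Usually 4-5 doses with 8-10 mice each; ED50 (95% confidence limits) by Litchfield-Wilcoxon.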
row,Compound,ED50
1,COc1cc2c(cc1OC)C(c1ccccc1)=NN(C)C(=O)C2,42.7 µmol/kg
2,COc1cc2c(cc1OC)C(c1ccc(C#N)cc1)=NNC(=O)C2,> 150 µmol/kg
3,COc1cc2c(cc1OC)C(c1ccc([N+](=O)[O-])cc1)=NNC(=O)C2,> 150 µmol/kg

# System: Mus musculus
# Assay: Audiogenic seizures after pretreatment with Aniracetam in DBA / 2 mice tonic phase at a dose range of 33-300 uM/kg
# Format: functional
# Settings: not given
# How it was run: as §1
row,Compound,ED50
1,COc1cc2c(cc1OC)C(c1ccccc1)=NN(C)C(=O)C2,197 µmol/kg

# Organism: Mus musculus
# Assay: Audiogenic seizures after concomitant treatment with Flumazenil (8.24 uM) in DBA / 2 mice clonic phase
# Format: functional
# Settings: not given
row,Compound,ED50
1,COc1cc2c(cc1OC)C(c1ccc(N)cc1)=NN(C)C(=O)C2,51.2 µmol/kg

# System: Mus musculus
# Assay: Pentylenetetrazole-induced seizures in Swiss mice after 45 min pretreatment at a dose range 10-150 uM/kg
# Format: functional
# Settings: not given
row,Compound,ED50
1,COc1cc2c(cc1OC)C(c1ccccc1)=NN(C)C(=O)C2,89.9 µmol/kg
2,COc1cc2c(cc1OC)C(c1ccc(C#N)cc1)=NNC(=O)C2,> 150 µmol/kg

# System: not listed separately
# Assay: Motor toxicity in 50% of mice on locomotion assessed by Rotarod test following 30 min ip administration (95% confidence limits)
# Format: organism-based
# Settings: mouse, in vivo
# How it was run: (§3)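 Male Swiss mice (20-26 g, 48-54 days), groups of 10, trained on rotarod (3 cm, 8 rpm); tested 30 min after ip dosing. Impairment = failure to stay on for 2 min; TD50 (95% confidence limits) by Litchfield-Wilcoxon.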
row,Compound,TD50 at 0.5 h
1,COc1cc2c(cc1OC)C(c1ccc([N+](=O)[O-])cc1)=NNC(=O)C2,> 150 µmol/kg

# System: Mus musculus
# Assay: Anticonvulsant activity against tonic phase of the audiogenic seizures in DBA / 2 mice 30 min after ip administration at a dose range 10-100 uM/kg
# Format: functional
# Settings: 0.5 h
# How it was run: (§4)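 Groups of 10 DBA/2 mice of either sex; drug ip (0.1 mL/10 g) as fresh solution in 50% DMSO/50% saline, 30 min before auditory stimulation (12-16 kHz, 109 dB, 60 s or until tonic extension) under perspex dome after 60 s habituation. Latency and incidence of wild running, clonic and tonic phases scored; ED50 (95% confidence limits) by Litchfield-Wilcoxon.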
row,Compound,ED50
1,COc1cc2c(cc1OC)C(c1ccccc1)=NN(C)C(=O)C2,26.7 µmol/kg and 8.28 mg/kg
2,COc1cc2c(cc1OC)C(c1ccc(N)cc1)=NN(C)C(=O)C2,43.7 µmol/kg and 14.2 mg/kg

# System: Mus musculus
# Assay: Anticonvulsant activity against the clonic seizures induced by icv injection of AMPA in DBA / 2 mice at a dose range of 10-200 uM/kg
# Format: functional
# Settings: central
row,Compound,ED50
1,COc1cc2c(cc1OC)C(c1ccccc1)=NN(C)C(=O)C2,76.1 µmol/kg

# System: not listed separately
# Assay: Relative lipophilicity of compound
# Format: physicochemical
# Settings: reversed-phase TLC, acetone/water 2:1
# How it was run: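 Reversed-phase TLC type lipophilicity: plates dried 105 °C 1 h, mobile phase acetone:water 2:1, 1 µL of 3 mg/mL CHCl3 solution spotted; five runs with varied positions, mean Rf converted as Rm = log[(1/Rf) - 1].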
row,Compound,Rm
1,COc1cc2c(cc1OC)C(c1ccccc1)=NN(C)C(=O)C2,0
2,COc1cc2c(cc1OC)C(c1ccc(C#N)cc1)=NNC(=O)C2,-0.218
3,COc1cc2c(cc1OC)C(c1ccc([N+](=O)[O-])cc1)=NNC(=O)C2,-0.096
4,COc1cc2c(cc1OC)C(c1ccc(N)cc1)=NN(C)C(=O)C2,-0.374

# Organism: Mus musculus
# Assay: Audiogenic seizures after concomitant treatment with Flumazenil (8.24 uM) in DBA / 2 mice tonic phase
# Format: functional
# Settings: not given
row,Compound,ED50
1,COc1cc2c(cc1OC)C(c1ccc(N)cc1)=NN(C)C(=O)C2,38.5 µmol/kg

# System: Mus musculus
# Assay: Anticonvulsant activity against the clonic seizures induced by icv injection of AMPA in DBA / 2 mice at a dose range of 10-200 uM / kg (95% confidence limits)
# Format: functional
# Settings: central
row,Compound,ED50
1,COc1cc2c(cc1OC)C(c1ccc(N)cc1)=NN(C)C(=O)C2,72.1 µmol/kg

# System: Mus musculus
# Assay: Anticonvulsant activity against the tonic seizures induced by icv injection of AMPA in DBA / 2 mice at a dose range of 10-200 uM/kg
# Format: functional
# Settings: central
row,Compound,ED50
1,COc1cc2c(cc1OC)C(c1ccccc1)=NN(C)C(=O)C2,69.6 µmol/kg
2,COc1cc2c(cc1OC)C(c1ccc(N)cc1)=NN(C)C(=O)C2,62.4 µmol/kg

# Organism: Mus musculus
# Assay: Audiogenic seizures after concomitant treatment with Flumazenil (24.72 uM) in DBA / 2 mice clonic phase
# Format: functional
# Settings: not given
row,Compound,ED50
1,COc1cc2c(cc1OC)C(c1ccc(N)cc1)=NN(C)C(=O)C2,45.9 µmol/kg

# System: not listed separately
# Assay: Therapeutic index it is the ratio between TD50 and ED50 (from the clonic phase of the audiogenic seizures)
# Settings: read-out: TI
# How it was run: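 Therapeutic index computed as rotarod TD50 divided by ED50 for the clonic phase of audiogenic seizures in DBA/2 mice.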
row,Compound,therapeutic index (TD50/ED50)
1,COc1cc2c(cc1OC)C(c1ccccc1)=NN(C)C(=O)C2,4.1
2,COc1cc2c(cc1OC)C(c1ccc(N)cc1)=NN(C)C(=O)C2,3.2

# System: Mus musculus
# Assay: Anticonvulsant activity against clonic phase of the audiogenic seizures in DBA / 2 mice 30 min after ip administration at a dose range 10-100 uM/kg
# Format: functional
# Settings: 0.5 h
# How it was run: as §4
row,Compound,ED50
1,COc1cc2c(cc1OC)C(c1ccccc1)=NN(C)C(=O)C2,37.8 µmol/kg and 11.7 mg/kg
2,COc1cc2c(cc1OC)C(c1ccc(N)cc1)=NN(C)C(=O)C2,50.2 µmol/kg and 16.3 mg/kg

# System: Mus musculus
# Assay: Anticonvulsant activity against tonic phase of the audiogenic seizures in DBA / 2 mice 30 min after ip administration at a dose range 10-120 uM/kg
# Format: functional
# Settings: 0.5 h
# How it was run: as §4
row,Compound,ED50
1,COc1cc2c(cc1OC)C(c1ccc(C#N)cc1)=NNC(=O)C2,> 120 µmol/kg and > 44 mg/kg
2,COc1cc2c(cc1OC)C(c1ccc([N+](=O)[O-])cc1)=NNC(=O)C2,> 120 µmol/kg and > 44 mg/kg

# System: not listed separately
# Assay: Motor toxicity in 50% of mice on locomotion assessed by Rotarod test following 30 min ip administration
# Format: organism-based
# Settings: mouse, in vivo
# How it was run: as §3
row,Compound,TD50 at 0.5 h
1,COc1cc2c(cc1OC)C(c1ccccc1)=NN(C)C(=O)C2,154 µmol/kg
2,COc1cc2c(cc1OC)C(c1ccc(C#N)cc1)=NNC(=O)C2,> 150 µmol/kg
3,COc1cc2c(cc1OC)C(c1ccc(N)cc1)=NN(C)C(=O)C2,159 µmol/kg

# Organism: Mus musculus
# Assay: Audiogenic seizures after concomitant treatment with Flumazenil (24.72 uM) in DBA / 2 mice tonic phase
# Format: functional
# Settings: not given
row,Compound,ED50
1,COc1cc2c(cc1OC)C(c1ccc(N)cc1)=NN(C)C(=O)C2,32.2 µmol/kg

# System: Mus musculus
# Assay: Anticonvulsant activity against clonic phase of the audiogenic seizures in DBA / 2 mice 30 min after ip administration at a dose range 10-120 uM/kg
# Format: functional
# Settings: 0.5 h
# How it was run: as §4
row,Compound,ED50
1,COc1cc2c(cc1OC)C(c1ccc(C#N)cc1)=NNC(=O)C2,> 120 µmol/kg and > 44 mg/kg
2,COc1cc2c(cc1OC)C(c1ccc([N+](=O)[O-])cc1)=NNC(=O)C2,> 120 µmol/kg and > 44 mg/kg

# System: Mus musculus
# Assay: Anticonvulsant activity against the maximal electroshock in Swiss mice after 45 minutes pretreatment at a dose range uM/kg
# Format: functional
# Settings: not given
# How it was run: as §2
row,Compound,ED50
1,COc1cc2c(cc1OC)C(c1ccc(N)cc1)=NN(C)C(=O)C2,57.2 µmol/kg

# System: Mus musculus
# Assay: Audiogenic seizures after pretreatment with Aniracetam in DBA / 2 mice tonic phase at a dose range of 10-200 uM/kg
# Format: functional
# Settings: not given
# How it was run: as §1
row,Compound,ED50
1,COc1cc2c(cc1OC)C(c1ccc(N)cc1)=NN(C)C(=O)C2,112 µmol/kg

# System: Mus musculus
# Assay: Audiogenic seizures after pretreatment with Aniracetam in DBA / 2 mice clonic phase at a dose range of 33-300 uM/kg
# Format: functional
# Settings: not given
# How it was run: as §1
row,Compound,ED50
1,COc1cc2c(cc1OC)C(c1ccccc1)=NN(C)C(=O)C2,259 µmol/kg
